Each structure is given as a SMILES string.

This is an account of results in ChEMBL document CHEMBL1140286, “Synthesis, in vitro characterization, and radiolabeling of N,N-dimethyl-2-(2'-amino-4'-substituted-phenylthio)benzylamines: potential candidates as selective serotonin transporter radioligands” (J Med Chem, 2005).

Common to all, as to type: cell-based
Test [1] has as its target Sodium-dependent serotonin transporter (Homo sapiens, UniProt P31645). Put plainly: In vitro inhibition of [3H]citalopram binding to human serotonin transporter expressed in human HEK293 cells. In short, it runs like this:
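Membranes from HEK-293 cells stably expressing hSERT, grown in DMEM with 10% FBS and Geneticin. 30-70 µg membrane protein incubated 2 h at room temperature with [3H]citalopram in 53 mM Tris, 126 mM NaCl, 5.3 mM KCl, pH 7.9. Competitor at 12 concentrations, 10^-13 to 10^-5 M, in triplicate. Filtration through PEI-soaked GF/B filters; Ki from competition curves, at least two separate assays.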

For test [2], the target named is Sodium-dependent noradrenaline transporter (Homo sapiens, UniProt P23975). Briefly: In vitro inhibition of [3H]nisoxetine binding to norepinephrine transporter expressed in human kidney cells. In short, it runs like this: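 HEK-293 membranes stably expressing hNET (30-70 µg protein) incubated 4 h at 4 °C with [3H]nisoxetine in 53 mM Tris, 320 mM NaCl, 5.3 mM KCl, pH 7.4. Competitor dissolved in 1:1 ethanol/5 mM HCl, 12 concentrations from 10^-13 to 10^-5 M, triplicate. Cold-buffer termination, vacuum filtration on GF/B; Ki calculated from competition curves.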

Test [3] deals with Sodium-dependent dopamine transporter (Homo sapiens, UniProt Q01959). Put plainly: In vitro inhibition of [3H]WIN-35428 binding to human dopamine transporter expressed in canine kidney cells. The procedure, abridged:
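Membranes from MDCK cells stably expressing hDAT, grown to confluency in DMEM with 10% FBS and Geneticin, harvested in PBS/0.53 mM EDTA, homogenized, pelleted at 43 000g. Membranes (30-70 µg protein) incubated 1 h at room temperature in 42 mM sodium phosphate, 320 mM sucrose, pH 7.4, with 2.0 nM [3H]WIN 35,428; competitor 10^-13 to 10^-5 M, 12 concentrations, triplicate; GF/B filtration; Ki.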

Chain of Sodium-dependent dopamine transporter (Q01959 whole entry): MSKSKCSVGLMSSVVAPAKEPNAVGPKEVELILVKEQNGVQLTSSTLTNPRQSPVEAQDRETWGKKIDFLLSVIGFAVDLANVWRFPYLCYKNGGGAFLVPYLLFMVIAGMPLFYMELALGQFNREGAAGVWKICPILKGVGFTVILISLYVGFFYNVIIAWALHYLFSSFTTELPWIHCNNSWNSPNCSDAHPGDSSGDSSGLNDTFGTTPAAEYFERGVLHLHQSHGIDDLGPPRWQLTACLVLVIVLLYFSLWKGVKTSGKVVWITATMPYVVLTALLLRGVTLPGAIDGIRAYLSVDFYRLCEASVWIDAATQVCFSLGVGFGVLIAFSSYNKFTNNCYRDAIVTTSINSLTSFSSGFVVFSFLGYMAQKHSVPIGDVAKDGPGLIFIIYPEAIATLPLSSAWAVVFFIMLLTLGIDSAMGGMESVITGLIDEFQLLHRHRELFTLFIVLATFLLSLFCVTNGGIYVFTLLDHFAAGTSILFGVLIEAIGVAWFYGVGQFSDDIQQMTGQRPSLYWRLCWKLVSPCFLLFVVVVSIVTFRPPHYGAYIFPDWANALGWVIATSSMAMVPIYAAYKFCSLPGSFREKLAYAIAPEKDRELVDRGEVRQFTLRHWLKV
Chain of Sodium-dependent noradrenaline transporter (P23975 whole entry): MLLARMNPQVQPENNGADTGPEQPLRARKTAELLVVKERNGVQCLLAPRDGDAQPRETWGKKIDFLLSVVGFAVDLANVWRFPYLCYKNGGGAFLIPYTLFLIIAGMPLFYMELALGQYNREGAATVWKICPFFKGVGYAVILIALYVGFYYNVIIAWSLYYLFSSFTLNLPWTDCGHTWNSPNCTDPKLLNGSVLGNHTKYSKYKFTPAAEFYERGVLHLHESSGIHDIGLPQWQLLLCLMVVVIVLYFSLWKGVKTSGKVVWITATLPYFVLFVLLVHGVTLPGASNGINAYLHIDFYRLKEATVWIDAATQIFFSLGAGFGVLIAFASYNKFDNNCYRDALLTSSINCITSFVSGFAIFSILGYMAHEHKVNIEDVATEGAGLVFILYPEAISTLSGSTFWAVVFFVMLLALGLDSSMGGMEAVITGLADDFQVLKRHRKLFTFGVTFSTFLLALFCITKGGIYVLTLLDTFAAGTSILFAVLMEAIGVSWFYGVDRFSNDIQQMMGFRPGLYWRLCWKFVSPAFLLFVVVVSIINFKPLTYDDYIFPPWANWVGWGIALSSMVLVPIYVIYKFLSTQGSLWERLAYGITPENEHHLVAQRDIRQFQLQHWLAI
Chain of Sodium-dependent serotonin transporter (P31645 whole entry): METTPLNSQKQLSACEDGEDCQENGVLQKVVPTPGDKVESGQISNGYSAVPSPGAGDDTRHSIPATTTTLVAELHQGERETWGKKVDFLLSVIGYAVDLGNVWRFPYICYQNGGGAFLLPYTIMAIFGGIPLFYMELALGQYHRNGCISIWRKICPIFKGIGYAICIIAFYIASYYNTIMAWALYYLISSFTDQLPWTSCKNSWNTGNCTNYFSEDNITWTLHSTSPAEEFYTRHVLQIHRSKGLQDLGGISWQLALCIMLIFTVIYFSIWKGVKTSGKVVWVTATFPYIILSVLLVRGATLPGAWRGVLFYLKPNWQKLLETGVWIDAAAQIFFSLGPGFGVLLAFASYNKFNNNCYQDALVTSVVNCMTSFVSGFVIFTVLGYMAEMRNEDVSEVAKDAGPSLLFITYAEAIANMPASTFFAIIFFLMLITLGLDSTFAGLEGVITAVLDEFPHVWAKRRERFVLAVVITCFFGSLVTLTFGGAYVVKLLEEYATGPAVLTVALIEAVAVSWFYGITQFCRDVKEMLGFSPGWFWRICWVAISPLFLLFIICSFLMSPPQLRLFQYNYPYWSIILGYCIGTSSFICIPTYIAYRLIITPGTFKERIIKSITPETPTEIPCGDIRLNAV

As usually defined, the Ki is a dissociation constant, usually derived from enzyme kinetics or from competition with a known ligand. Low readings indicate a stronger hold on the target, high ones a looser hold on the target. In the case of `CCc1ccc(Sc2ccccc2CNC)c(N)c1`, the inhibition constant Ki in test [1] was 2.04 nM; in test [2], 445 nM; in test [3], over 1000 nM.

Take `CCc1ccc(Sc2ccccc2CN(C)C)c(N)c1`: the Ki in test [1] was 0.49 nM; in test [2], 370 nM; in test [3], over 2000 nM.

For `CN(C)Cc1ccccc1Sc1ccc(CCCF)cc1N`, the Ki in test [1] is 8.55 nM; in test [2] it was 219 nM; in test [3], over 5000 nM.

Take `CN(C)Cc1ccccc1Sc1ccc(CO)cc1N`: the Ki in test [1] is 0.57 nM; in test [2], 303 nM; in test [3], over 1000 nM.

Regarding `CN(C)Cc1ccccc1Sc1ccc(CCCO)cc1N`, the results for the Ki in test [1], in test [2] and in test [3] were 92.3 nM, 108 nM and over 5000 nM, respectively.

For the molecule `Cc1ccc(Sc2ccccc2CN(C)C)c(N)c1`, the values for the Ki in test [1], in test [2] and in test [3] were 0.25 nM, 61 nM and 532 nM, respectively.

Consider `C=Cc1ccc(Sc2ccccc2CN(C)C)c(N)c1`, for which the Ki in test [1] amounted to 1.12 nM; in test [2], 269 nM; in test [3], 962 nM.

Turning to `CNC(=O)c1ccccc1Sc1ccccc1[N+](=O)[O-]`, the Ki was determined as 83.4 nM in test [1], 37.5 nM in test [2] and 969 nM in test [3].

Turning to `CN(C)Cc1ccccc1Sc1ccc(CCF)cc1N`, the Ki in test [1] was 8.5 nM; in test [2] it was over 5000 nM; in test [3] it was over 5000 nM.

Take `CNC(=O)c1ccccc1Sc1ccc(C)cc1[N+](=O)[O-]`: the figures for the Ki in test [1], in test [2] and in test [3] were 1.94 nM, 191 nM and 698 nM, respectively.

Regarding `CNCc1ccccc1Sc1ccc(CO)cc1N`, the figures for the Ki in test [1], in test [2] and in test [3] were 15.1 nM, 484 nM and over 1000 nM, respectively.

As to `CN(C)Cc1ccccc1Sc1ccccc1N`, the Ki was 1.59 nM in test [1], 4.95 nM in test [2] and 279 nM in test [3].

`CN(C)Cc1ccccc1Sc1ccc(CCO)cc1N`: the inhibitory constant (Ki) is 50.6 nM in test [1], 194 nM in test [2] and over 1000 nM in test [3].

In turn, `CN(C)Cc1ccccc1Sc1ccc(I)cc1N` returned a Ki in test [1] of 0.013 nM. This counts as picomolar.
